OX1R antag-1: antagonists of human orexin 1 receptor (OX1R); OX1R-expressing cells, FRET antagonist read-out; 330,000 tested, 1.8% active; inhibition, % at 6.6 µM; O43613; in the data active means inhibition mostly above about 38%, no sharp cut-off; inactive means mostly below about 40%;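 further: 0% = agonist challenge alone and 100% = reference antagonist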
Target sequence (O43613 whole entry, looked up): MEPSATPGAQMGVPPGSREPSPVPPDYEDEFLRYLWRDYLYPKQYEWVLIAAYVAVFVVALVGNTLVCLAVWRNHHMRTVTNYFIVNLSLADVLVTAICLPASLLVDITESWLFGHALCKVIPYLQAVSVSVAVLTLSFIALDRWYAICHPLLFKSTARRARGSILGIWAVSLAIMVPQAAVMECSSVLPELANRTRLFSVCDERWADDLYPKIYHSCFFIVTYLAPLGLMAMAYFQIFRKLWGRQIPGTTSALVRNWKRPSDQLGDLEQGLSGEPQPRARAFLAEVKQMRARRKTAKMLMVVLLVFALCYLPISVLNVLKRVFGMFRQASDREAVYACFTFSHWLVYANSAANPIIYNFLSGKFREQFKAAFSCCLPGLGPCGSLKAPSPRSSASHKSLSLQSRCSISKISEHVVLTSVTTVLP
CHO-K1 Ca antag: counter-screen for M1 antagonists: effect in parental CHO-K1 cells; ATP-induced calcium, Fluo-8 fluorescence; 360,000 tested, 0.6% active; AID 602250; inhibition, % at 3 µM;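 active means inhibition above a per-plate cutoff, the plate's mean sample inhibition plus 3 SD, cut at about 24% in these data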;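 further: 0% = DMSO plus EC80 ATP and 100% = DMSO alone without ATP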
CHO parental Ca: signal in parental CHO cells, OX1R antagonist counter-screen. parental CHO-K1, ATP-induced calcium, Fluo-8 fluorescence. inhibition, % at 5.6 µM. 330,000 tested, 0.63% active;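 active means inhibition above that plate's mean sample inhibition plus 3 SD, cut at about 26% in these data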;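 further: 0% = ATP-challenged DMSO wells and 100% = DMSO wells without ATP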
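Material: parental CHO cells / Compound: single nominal dose of 5.6 µM per compound / Signal: Fluo-8 fluorescence / Replicates: singlicate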
OX1R antag-2: antagonists of human orexin 1 receptor. CHO/OX1R cells, Fluo-8 calcium fluorescence, orexin A. inhibition, % at 5 µM. 330,000 tested, 0.43% active;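 active means inhibition above its plate's threshold, mean inhibition of all tested compounds on the plate plus 3 SD, cut at about 37% in these data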;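 further: 0% = orexin A challenge wells and 100% = SB-334867-A antagonist wells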
M1 ag parental: M1 agonist counterscreen hit in parental CHO-K1 cells; Fluo-8 calcium fluorescence; scaled to maximal ATP response, vehicle zero; activation, % at 3 µM; 360,000 tested, 0.48% active; AID 602248; in the data active means activation above about 15%;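 further: untransfected CHO-K1 host cells lacking M1 receptor as counterscreen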
CHO-K1 Ca PAM: M1 PAM counterscreen hit in parental CHO-K1 cells; ATP EC20, Fluo-8 calcium fluorescence; 0% at ATP EC20, 100% at ATP max; activation, % at 3 µM; 360,000 tested, 0.02% active;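 active means activation above the run cutoff, the mean activation of all test compounds plus 3 SD, cut at about 40% in these data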;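 further: peak over basal fluorescence ratio in a 140 s read after ATP addition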
OX1R Ca confirm: OX1R (human) antagonism, confirmed. CHO/OX1R cells, orexin A calcium Fluo-8 fluorescence. shares compounds with OX1R antag-2. inhibition, % at 5 µM. 1,100 tested, 38% active. AID 492963; in the data active means inhibition above about 29%;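 further: 0% = agonist challenge alone and 100% = reference antagonist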
CHO Ca triplic: counter-screen for OX1R antagonists: effect in parental CHO cells | shares compounds with OX1R antag-2 | parental CHO-K1, ATP-induced calcium, Fluo-8 fluorescence | inhibition, % at 5.6 µM | 1,100 tested, 9.3% active;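 active means inhibition above a per-plate limit, the mean inhibition of that plate's test compounds plus 3 SD, cut at about 25% in these data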;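 further: 0% = ATP challenge with DMSO and 100% = DMSO without ATP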
OX1R HTRF conf: confirmation of human orexin 1 receptor antagonists, HTRF format. shares compounds with OX1R antag-1. inhibition, % at 6.6 µM. 1,800 tested, 49% active. AID 492964. OX1R-expressing cells, HTRF antagonist assay; in the data active means inhibition above about 55%;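 further: CHO cells expressing OX1R stimulated with orexin A at about EC80; 0% = agonist challenge alone and 100% = reference antagonist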
CHO-K1 HTRF cnt: signal in parental CHO-K1 cells, OX1R antagonist counter-screen; AID 493232; HTRF counterscreen; 1,800 tested, 48% active; shares compounds with OX1R antag-1; inhibition, % at 6.6 µM; in the data active means inhibition above about 17%;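 further: 0% = agonist challenge with vehicle and 100% = vehicle alone without agonist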
The depositor's hits bear a star; nt = no result shown. Rows were chosen to be rich in hits. Some 2.9% of all compounds tested hit in one or more screens of this group.

SMILES	OX1R antag-1	CHO-K1 Ca antag	CHO parental Ca	OX1R antag-2	M1 ag parental	CHO-K1 Ca PAM	OX1R Ca confirm	CHO Ca triplic	OX1R HTRF conf	CHO-K1 HTRF cnt
CCC1(CC)C(=O)NC(=O)NC1=S	nt	-4	nt	nt	0	4	nt	nt	nt	nt
COc1ccccc1NS(=O)(=O)c1cc2c3c(c1)CCN3C(=O)CC2	19	-1	-7	-3	1	-1	nt	nt	nt	nt
O=[N+]([O-])c1ccc(O)c(/C=N/Nc2ccccc2Cl)c1	81*	15	18	35	1	-5	37*	14	84*	11
CCOc1ncccc1C(=O)NCC1COc2ccccc2O1 (stereo not drawn)	81*	4	-24	30	0	17	27	-2	69*	0
COc1ccc2oc(=Nc3cc(F)ccc3F)c(C(N)=O)cc2c1	87*	6	4	27	0	-9	43*	1	75*	11
CCCn1nc(C(=O)NCC2COc3ccccc3O2)c2ccccc2c1=O (stereo not drawn)	15	-13	-34	-18	1	-4	nt	nt	nt	nt
COc1cc(-c2cc(=O)c3ccccc3o2)ccc1O	15	0	-5	-21	1	2	nt	nt	nt	nt
COc1ccc(OC)c(NC(=O)c2cc(OC(C)=O)cc(C(=O)Nc3cc(OC)ccc3OC)c2)c1	85*	30*	-10	39	2	-11	54*	-2	85*	5
Cn1c(O)c(/C=C2\C=NN=C2c2ccccc2)sc1=S	39*	-3	-21	41*	2	4	9	-6	40	1
O=C(NN(c1ccccc1)c1ccccc1)c1ccc([N+](=O)[O-])o1	10	-20	-16	-14	0	5	nt	nt	nt	nt
CCN(CC)c1ccc(C(=O)N/N=C/c2ccc(OC)cc2OC)cc1	77	-5	-31	41*	0	13	34*	-11	nt	nt
Cc1cc(C(=O)CN2C(=O)NC3(CCCc4sccc43)C2=O)c(C)n1-c1ccccc1 (stereo not drawn)	85*	4	-10	38*	1	-4	35*	-10	80*	-3
CC1Cc2ccccc2N1S(=O)(=O)c1cccc(C(=O)c2nccn2C)c1 (stereo not drawn)	40*	-18	3	56*	9	12	-3	-12	34	4
COc1ccc(-c2csc(NC(=O)c3cc(C)oc3C)n2)cc1OC	64*	-3	8	31	3	-16	5	-14	69*	11
COc1ccc2[nH]cc(/C=C/C(=O)c3ccccc3)c2c1	59*	3	-28	34	2	-3	17	-4	41	10
Cc1cccc(N2CCN(C(=O)c3ccc(CS(=O)Cc4cccc(Cl)c4)o3)CC2)c1C (stereo not drawn)	12	-11	21	31	4	8	7	-7	nt	nt
O=C(c1ccc([N+](=O)[O-])o1)N1CCc2ccccc2C1	24	-9	0	-24	0	8	nt	nt	nt	nt
O=C1c2ccc(Oc3cccc([N+](=O)[O-])c3)cc2C(=O)N1c1ccccn1	15	1	-16	-8	0	17	nt	nt	nt	nt
Cc1nc2cc(NC(=O)COc3ccccc3C#N)ccc2n1-c1ccccc1	122*	7	3	102*	3	15	83*	-4	92*	11
COc1ccc2sc(-c3ccc(S(C)(=O)=O)cc3)c(C#CCO)c2c1	59*	6	10	65*	0	-24	21	1	60*	13
CC/C(=C\c1ccc(N(C)C)cc1)c1ccncc1	nt	-5	nt	nt	0	5	nt	nt	nt	nt
CCOc1ccc(CCNC(=O)CS(=O)Cc2nc(-c3ccc(C)cc3)oc2C)cc1OCC (stereo not drawn)	27	-6	-31	-1	-1	-2	nt	nt	nt	nt
Cc1cc2nc3c(=O)[nH]c(=S)[nH]c3nc2cc1NC(=O)C(F)(F)F	49*	-5	20	29	6	7	7	4	47	88*
CC1CCC/C(=N\NC(=S)Nc2ccccc2)C1 (stereo not drawn)	10	-4	-10	33	0	20	-2	-8	nt	nt
CCn1c2ccccc2c2cc(NC(=O)c3cccc(OC)c3)ccc21	104*	-13	-8	97*	0	5	97*	-12	103*	14
SMILES	OX1R antag-1	CHO-K1 Ca antag	CHO parental Ca	OX1R antag-2	M1 ag parental	CHO-K1 Ca PAM	OX1R Ca confirm	CHO Ca triplic	OX1R HTRF conf	CHO-K1 HTRF cnt
CCOc1ccccc1C(=O)Nc1ccc2nc3n(c(=O)c2c1)CCCCC3	91*	-11	-25	94*	1	24	79*	1	93*	11
CC(C)c1nc(SCC(=O)Nc2cccc3ccccc23)n[nH]1	11	-10	-11	-15	0	16	nt	nt	nt	nt
CCOC(=O)c1c(C)[nH]c(C)c1C(=O)Cn1nnc(-c2ccccc2C)n1	54*	-6	6	29	3	9	29*	7	65*	7
FC(F)(F)COc1ccc(-n2ccnc2)nn1	12	0	0	21	2	-4	3	8	nt	nt
COc1ccc(CN(C(=O)CN2C(=O)C(C)Oc3ccccc32)C2CCCC2)c(OC)c1 (stereo not drawn)	84*	-11	-29	59*	2	15	24	-13	77*	4
O=C(Nc1cccc2ccccc12)/C(=C/c1cccc([N+](=O)[O-])c1)NC(=O)c1cccs1	67	13	-10	20	4	-7	nt	nt	nt	nt
CC(C)(CNC(=O)c1ccc([N+](=O)[O-])c(Cl)c1)CNC(=O)c1ccc([N+](=O)[O-])c(Cl)c1	85*	-1	19	41*	7	13	13	9	53	18*
O=C(Nc1nccs1)c1ccc(-c2ccc(F)c(Cl)c2)o1	97*	5	-17	47*	1	-11	19	-15	72*	13
Cc1ccccc1Oc1ccc2c(c1)[C@@H]1C[C@H](N(C)C(=O)c3ccc(C#N)cc3)[C@H]([C@H](C)O)C(=O)N1CC2	nt	-7	nt	nt	0	-3	nt	nt	nt	nt
O=C(OCc1cccc([N+](=O)[O-])c1)c1cc2ccccc2oc1=O	9	-7	-12	45	0	20	-7	0	nt	nt
CCc1cccc(OCC(=O)Nc2ccccc2N2CCCC2)c1	20	1	-19	-25	-1	8	nt	nt	nt	nt

Screens as filed in PubChem.
